Measured values from publication PMC9762201 (Current Research in Pharmacology and Drug Discovery, 2022).
pEC50, pKi: −log10 of the molar value. Entries after “also recorded” stand apart in the source; their conditions may differ.

Tests used:
α1A-AR [1] = target: T1, α1A-AR (Homo sapiens, UniProt P35348); format: binding
T1 sequence (P35348 1-466): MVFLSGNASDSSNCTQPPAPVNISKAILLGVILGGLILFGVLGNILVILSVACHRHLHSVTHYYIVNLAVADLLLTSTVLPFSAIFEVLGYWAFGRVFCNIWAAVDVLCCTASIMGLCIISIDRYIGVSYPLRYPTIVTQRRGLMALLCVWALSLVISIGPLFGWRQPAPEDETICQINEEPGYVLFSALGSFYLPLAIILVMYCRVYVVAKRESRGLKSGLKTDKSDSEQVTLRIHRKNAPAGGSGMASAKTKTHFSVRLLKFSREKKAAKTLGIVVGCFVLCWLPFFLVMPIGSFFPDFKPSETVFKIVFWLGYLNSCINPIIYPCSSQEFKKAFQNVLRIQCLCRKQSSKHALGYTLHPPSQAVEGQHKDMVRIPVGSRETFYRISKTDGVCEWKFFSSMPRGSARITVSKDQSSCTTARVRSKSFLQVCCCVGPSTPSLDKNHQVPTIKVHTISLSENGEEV

[2] = 2.6 mg/kg, q.d., PO; 3 or 6 months of dosing; 3XTG mice; ref Perez, 2021b; cited from earlier work
α2A-AR = target: T2, α2A-AR (Homo sapiens, UniProt P08913); format: binding; conditions: Cos-1 membranes
T2 sequence (P08913 1-465): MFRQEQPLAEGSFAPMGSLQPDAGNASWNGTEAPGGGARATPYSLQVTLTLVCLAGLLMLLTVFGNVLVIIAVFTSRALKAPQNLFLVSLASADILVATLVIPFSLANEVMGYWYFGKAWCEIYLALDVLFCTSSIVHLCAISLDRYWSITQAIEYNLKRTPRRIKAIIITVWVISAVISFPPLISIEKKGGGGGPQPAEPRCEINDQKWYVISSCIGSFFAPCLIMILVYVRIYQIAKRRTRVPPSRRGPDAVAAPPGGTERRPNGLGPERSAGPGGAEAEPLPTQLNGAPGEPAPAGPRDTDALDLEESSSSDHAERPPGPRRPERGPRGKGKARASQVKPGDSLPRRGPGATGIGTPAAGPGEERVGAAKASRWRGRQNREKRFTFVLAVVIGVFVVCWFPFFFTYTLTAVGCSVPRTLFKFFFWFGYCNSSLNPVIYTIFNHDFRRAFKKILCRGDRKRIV

α1B-AR [3] = format: binding; conditions: 0.5 mM GTP
α1A-AR [4] = target: T1, α1A-AR; assay: Total inositol phosphate assay in Rat-1 fibroblasts expressing α1A-AR; format: cell-based
5-HT7A = 5-HT7A (Homo sapiens, UniProt P34969); assay: Psychoactive Drug Screening program GPCR binding screen, 5-HT7A
5-HT7A, sequence (P34969 1-445 isoform P34969-2): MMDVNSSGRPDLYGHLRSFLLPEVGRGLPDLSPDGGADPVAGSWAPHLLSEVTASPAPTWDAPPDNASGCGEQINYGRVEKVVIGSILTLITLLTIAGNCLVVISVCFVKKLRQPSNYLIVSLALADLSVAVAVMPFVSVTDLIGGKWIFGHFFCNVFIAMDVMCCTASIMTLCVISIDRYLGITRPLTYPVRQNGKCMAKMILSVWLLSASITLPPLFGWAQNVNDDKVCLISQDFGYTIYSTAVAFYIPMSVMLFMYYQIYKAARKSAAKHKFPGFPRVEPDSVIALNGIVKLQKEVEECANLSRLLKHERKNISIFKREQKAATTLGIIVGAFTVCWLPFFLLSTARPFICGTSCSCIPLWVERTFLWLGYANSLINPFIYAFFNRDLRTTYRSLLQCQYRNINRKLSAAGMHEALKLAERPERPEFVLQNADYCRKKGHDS

α1D-AR [5] = target: T3, α1D-AR (Homo sapiens, UniProt P25100); assay: Total inositol phosphate assay, cells expressing α1D-AR; format: cell-based; conditions: data not shown
T3 sequence (P25100 1-572): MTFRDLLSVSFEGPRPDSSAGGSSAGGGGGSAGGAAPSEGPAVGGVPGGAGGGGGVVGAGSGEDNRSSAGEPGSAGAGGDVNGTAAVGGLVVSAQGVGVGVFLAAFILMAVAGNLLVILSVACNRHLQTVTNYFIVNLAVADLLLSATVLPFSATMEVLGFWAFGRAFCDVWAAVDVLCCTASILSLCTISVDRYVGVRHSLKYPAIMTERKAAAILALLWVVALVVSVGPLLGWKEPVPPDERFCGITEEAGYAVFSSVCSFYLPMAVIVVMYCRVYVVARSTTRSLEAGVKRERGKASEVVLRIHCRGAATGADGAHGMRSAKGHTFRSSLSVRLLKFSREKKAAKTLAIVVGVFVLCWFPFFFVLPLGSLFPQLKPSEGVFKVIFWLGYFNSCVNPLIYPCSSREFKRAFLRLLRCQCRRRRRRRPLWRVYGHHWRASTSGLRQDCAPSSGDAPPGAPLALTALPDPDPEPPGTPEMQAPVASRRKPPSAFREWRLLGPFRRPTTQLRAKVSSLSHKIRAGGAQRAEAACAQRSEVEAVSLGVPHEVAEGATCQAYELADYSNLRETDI
Method in brief: (§1)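 Cells expressing a single α1-AR subtype were seeded in DMEM at about 5 x 10^4 cells/well and rested overnight at 37 °C. They were labelled overnight with 3H-inositol, washed, and placed in serum-free DMEM with 10 mM LiCl (final) for 1 h. NE or Epi (one dose per well) plus test compound at one or several concentrations were added for 1 h at 37 °C. Total inositol phosphates were measured by anion-exchange chromatography.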

α1D-AR [6] = target: T3, α1D-AR; format: binding
α1B-AR [7] = assay: cAMP assay in Rat-1 fibroblasts expressing α1B-AR; format: cell-based; conditions: Cmpd-3 10^−7 to 10^−5 M
Method in brief: (§2)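 Rat-1 fibroblasts expressing one α1-AR subtype were plated serum-free at about 2.4 x 10^4 cells/well and rested overnight. They were preincubated 2 h at 37 °C with 10 μM propranolol, 0.1 μM rauwolscine and test compound. IBMX (100–200 μM) and NE or Epi were then added for 2 h, either as an agonist dose-response or at a fixed 10^-4 M. Cells were extracted in 0.1 M HCl for 20 min at RT, centrifuged at 1000 g, and cAMP was measured by EIA.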

α1A-AR [8] = target: T1, α1A-AR; assay: 3H-NE binding potentiation, membranes from Rat-1 fibroblasts expressing α1A-AR
α1D-AR [9] = target: T3, α1D-AR; assay: cAMP assay in Rat-1 fibroblasts expressing α1D-AR; format: cell-based; conditions: Cmpd-3 10^−6, 10^−5 M
Method in brief: as §2

α1B-AR [10] = assay: Total inositol phosphate assay, cells expressing α1B-AR; format: cell-based; conditions: data not shown
Method in brief: as §1

[11] = tested on: phosphorylation of CREB at Ser133; assay: p-CREB; format: cell-based; conditions: 10^−8 M; NE 10^−4 M; propranolol and rauwolscine present
3XTG mice = conditions: 2.6 mg/kg, q.d., PO, 3 or 6 months, ref Perez, 2021b; cited from earlier work
α1A-AR [12] = assay: cAMP assay and PAM assay in Rat-1 fibroblasts expressing α1A-AR; format: cell-based
[13] = compound 10^−5 M, absence of GTP, 125I-HEAT

- fraction of receptor in the high affinity state of NE in presence of compound (α1A-AR [1]; compound 10^−5 M, absence of GTP): 55%
- effect on binding profile of Epi at α1A-AR (α1A-AR [1]; [13]): no effect
- extent of inhibition of 3H-RX821002 binding at α2A-AR (α2A-AR): fully inhibited
- pKi (5-HT7A): 5.22
- effect on NE or Epi-mediated IP signal at α1D-AR (α1D-AR [5]): no effect
- pKi (α1D-AR [6]): 4.52
- difference in binding selectivity between the α1-AR subtypes (α1D-AR [6]; α1A-AR versus α1B-/α1D-AR): 1000 fold
- pEC50 (α1A-AR [8]): 10.00
Compound: CC(C)Cc1c(OCC2=NCCN2)cccc1N(C)S(C)(=O)=O.Cl [Cmpd-3, N-(3-((4,5-Dihydro-1H-imidazol-2-yl)methoxy)-2-isobutylphenyl)-N-methylmethanesulfonamide hydrochloride]
- extent of inhibition of 125I-HEAT binding at α1A-AR (α1A-AR [1]; 0.5 mM GTP): could not fully inhibit; also recorded: incomplete inhibition
- effect on NE binding at α1A-AR (α1A-AR [1]; [13]): stabilizes the high affinity binding site of NE
- effect on systolic blood pressure [2]: failed to change
- binding at α1B-AR (125I-HEAT competition) (α1B-AR [3]): did not display any binding; also recorded: does not bind
- effect on Epi-mediated inositol phosphate signal at α1A-AR (α1A-AR [4]): no effect; also recorded: does not affect
- effect on NE-mediated inositol phosphate signal at α1A-AR (α1A-AR [4]): no effect; also recorded: does not affect
- intrinsic (basal) agonist activity, inositol phosphate (α1A-AR [4]; compound alone, dose-response): cannot stimulate; also recorded: do not show any basal activity
- effect on NE or Epi-mediated cAMP response at α1B-AR (α1B-AR [7]): no effect; also recorded: does not change the potency or the Emax
- effect on NE or Epi-mediated cAMP response at α1D-AR (α1D-AR [9]): no effect; also recorded: does not change the potency or the Emax
- effect on NE or Epi-mediated IP signal at α1B-AR (α1B-AR [10]): no effect
- effect on NE-mediated p-CREB levels [11]: significantly potentiated; also recorded: increases
- effect on long-term potentiation and cognitive behavior (3XTG mice): statistically increased
- effect on Epi-mediated cAMP response at α1A-AR (α1A-AR [12]; Epi dose-response, propranolol and rauwolscine present): did not affect
- PAM activity (NE-mediated cAMP potentiation, PAM assay) (α1A-AR [12]; NE 10^−4 M held constant, compound dose-response): display PAM effect
- effect on NE-mediated cAMP response at α1A-AR (α1A-AR [12]; NE dose-response, propranolol and rauwolscine present): potentiated; also recorded: increases the Emax
- intrinsic (basal) agonist activity, cAMP (α1A-AR [12]; compound alone, dose-response): cannot stimulate; also recorded: do not show any basal activity
